Where “and” joins values, the source holds several entries; their conditions need not be identical. Equal entries are not always repeated.
Legend:
[1] = In vitro Cytotoxic concentration in mock-infected A3.01 cells - 100% toxicity.; format: functional, Homo sapiens
Outline: (§1)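 Toxicity was read on mock-infected A3.01, H9 or PBL cells handled alongside the infected ones (3 h mock infection, wash). Compounds were 3-fold serially diluted (AZT 5-fold). Incubation lasted 7 days, with medium and compound changed on day 4. Cytotoxicity was graded by eye from cell morphology and death. […] Single determination.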

[2] = In vitro Cytotoxic concentration in mock-infected A3.01 cells.; format: functional, Homo sapiens; outline: as §1
[3] = Selectivity index is defined as CC25(A3.01 cells) / IC50(A3.01 cells); format: functional
Outline: (§2)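 Selectivity index = CC25/IC50 within each line (A3.01, H9 or PBL). CC25 came from visual grading of mock-infected cells after 7 days. IC50 came from reverse transcriptase activity in infected-cell supernatants after 7 days, with medium and compound changed on day 4.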

[4] = Selectivity index is defined as CC25(PBLcells) / […]; format: functional; outline: as §2
H9 [5] = assay: In vitro Cytotoxic concentration which destroyed HIV-1 LAV infected H9 cells completely; format: functional, Homo sapiens; outline: as §1
[6] = In vitro Cytotoxic concentration which reduced HIV-1 LAV infected peripheral blood lymphocytes (PBL) by 25 percent; format: functional; outline: as §1
H9 [7] = assay: In vitro Cytotoxic concentration which reduced HIV-1 LAV infected H9 cells by 25 percent; format: functional, Homo sapiens; outline: as §1
MT2 [8] = assay: In vitro Cytotoxic concentration which destroyed HIV-1 LAV infected MT-2 cells completely; format: functional, Homo sapiens
Outline: (§3)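 MT-2 cells were mock-infected for 3 h at 37 °C in 5% CO2, then washed. Compound was added as serial dilutions (3-fold; AZT 5-fold) and incubated 4 days. Cytotoxicity was counted by trypan blue dye exclusion on a hemocytometer. […] Single determination.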

H9 [9] = assay: In vitro Cytotoxic concentration which reduced HIV-1 LAV infected H9 cells by 50 percent; format: functional, cell-based; settings: Homo sapiens
Outline: (§4)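 Cells (A3.01, H9 or PBL) infected with HIV-1 LAV for 3 h at 37 °C in 5% CO2, then washed free of unadsorbed virus. Test compounds were serially diluted 3-fold and AZT 5-fold. Cultures ran 7 days, with medium and compound renewed on day 4. Reverse transcriptase activity in supernatants gave virus levels. IC50 = concentration cutting virus by 50% versus control cultures. Single determination.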

MT2 [10] = assay: In vitro Cytotoxic concentration which reduced G 910-6p2 (post-AZT) infected MT-2 cells by 50 percent; format: functional, cell-based; settings: Homo sapiens
Outline: (§5)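 MT-2 cells were infected for 3 h at 37 °C in 5% CO2 with HIV-1 LAV or with clinical isolates G762-3, H112-2 (pre-AZT) or G691-2, G910-6p2 (post-AZT), then washed. Serial compound dilutions (3-fold; AZT 5-fold) followed, with 4-day incubation. Virus was measured as p24 core antigen by kit. IC50 = 50% reduction versus control cultures. Single determination.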

MT2 [11] = assay: In vitro Cytotoxic concentration which reduced HIV-1 LAV infected MT-2 cells by 25 percent; format: functional, Homo sapiens; outline: as §3
MT2 [12] = assay: In vitro Cytotoxic concentration which reduced H 112-2(pre-AZT) infected MT-2 cells by 50 percent; format: functional, cell-based; settings: Homo sapiens; outline: as §5
MT2 [13] = assay: In vitro Cytotoxic concentration which reduced G 691-2(post-AZT) infected MT-2 cells by 50 percent; format: functional, cell-based; settings: Homo sapiens; outline: as §5
[14] = In vitro Cytotoxic concentration which reduced HIV-1 LAV infected peripheral blood lymphocytes by 50 percent; format: functional; outline: as §4
[15] = Selectivity index is defined as CC25(MT2 cells) / […]; format: functional
Outline: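 Selectivity index = CC25/IC50 in MT-2 cells. CC25 came from trypan blue exclusion on mock-infected cells after 4 days. IC50 came from the 50% reduction in p24 antigen in HIV-1 LAV-infected cultures after 4 days.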

MT2 [16] = assay: (§6) In vitro Cytotoxic concentration which destroyed HIV-1 LAV infected peripheral blood lymphocytes (PBL) completely; format: functional, Homo sapiens; outline: as §1
MT2 [17] = assay: In vitro Cytotoxic concentration which reduced HIV-1 LAV infected MT-2 cells by 50 percent; format: functional, cell-based; settings: Homo sapiens; outline: as §5
MT2 [18] = assay: In vitro Cytotoxic concentration which reduced G 762-3(pre-AZT) infected MT-2 cells by 50 percent; format: functional, cell-based; settings: Homo sapiens; outline: as §5
[19] = Selectivity index is defined as CC25(H9 cells) / […]; format: functional; outline: as §2
[20] = as §6; format: functional; outline: as §1
[21] = In vitro cytotoxic concentration for mock-infected cells at which complete destruction of cells was observed; format: functional; outline: as §1
[22] = In vitro cytotoxic concentration for mock-infected CD4+ T cells at which 25% cells were destroyed; format: functional, T-cell; outline: as §1
[23] = Selectivity index is defined as CC25(A3.01 cells) / IC50(A3.01 cells); selectivity Index = CC25/IC50; format: functional; outline: as §2

Structure (SMILES) | CC100 [1] | CC25 [2] [µM] | Selectivity index [3] | other results
COC1(CO)OC(n2cc(C)c(=O)[nH]c2=O)CC1F (configuration not stated) | >400 µM | 400 | 125 | –
[N-]=[N+]=N[C@]1(CO)O[C@@H](n2ccc(=O)[nH]c2=O)[C@H](O)[C@@H]1O | >200 µM | >200 | >2.74 | –
Cc1cn([C@H]2C[C@H](O)[C@](CO)(N=[N+]=[N-])O2)c(=O)[nH]c1=O | 200 µM and >200 µM | – | 800 | Selectivity index [4]: 125; CC100 (H9 [5]): 667 µM; CC25 [6]: 2.5 µM; CC25 (H9 [7]): 25 µM; CC100 (MT2 [8]): >500 µM; IC50 (H9 [9]): 0.4 µM; IC50 (MT2 [10]): 0.52 µM; CC25 (MT2 [11]): 56 µM; IC50 (MT2 [12]): 0.4 µM; IC50 (MT2 [13]): 0.34 µM; IC50 [14]: 0.02 µM; Selectivity index [15]: 140; CC100 (MT2 [16]): >200 µM; IC50 (MT2 [17]): 0.4 µM; IC50 (MT2 [18]): 0.43 µM; Selectivity index [19]: 625
[N-]=[N+]=N[C@]1(CO)O[C@@H](n2ccc(N)nc2=O)C[C@@H]1O | 1.9 µM | 0.21 | 53 | –
Cc1cn([C@H]2C[C@H](N=[N+]=[N-])[C@@H](CO)O2)c(=O)[nH]c1=O [ZIDOVUDINE] | 3300 µM | 825 | – | CC100 (H9 [5]): 1200 µM; CC25 [6]: 4 µM; CC25 (H9 [7]): 44 µM; CC100 (MT2 [8]): >500 µM; IC50 (H9 [9]): 0.03 µM; IC50 (MT2 [10]): 31 µM; CC25 (MT2 [11]): 56 µM; IC50 (MT2 [12]): 0.2 µM; IC50 (MT2 [13]): 10 µM; IC50 [14]: 0.08 µM; CC100 [20]: >500 µM; IC50 (MT2 [17]): 0.16 µM; IC50 (MT2 [18]): 0.22 µM
CO[C@]1(CO)O[C@@H](n2cnc3c(N)ncnc32)C[C@@H]1O | >1000 µM | 1000 | 64.5 | –
Cc1cn([C@H]2CC[C@](CO)(N=[N+]=[N-])O2)c(=O)[nH]c1=O | 200 µM | 22 | – | –
[N-]=[N+]=N[C@]1(CO)O[C@@H](n2cnc3c(N)ncnc32)C[C@@H]1O | >50 µM | 50 | 385 | –
[N-]=[N+]=N[C@]1(CO)O[C@@H](N2C=NC3C(=O)N=CN=C32)C[C@@H]1O (some centres not stated) | 200 µM | <22 | <34 | –
[N-]=[N+]=N[C@]1(CO)O[C@@H](n2ccc(=O)[nH]c2=O)C[C@@H]1O | >200 µM | 200 | 250 | –
CO[C@H]1C[C@H](n2cc(C)c(=O)[nH]c2=O)O[C@@]1(CO)N=[N+]=[N-] | >200 µM | >200 | >9.8 | –
[N-]=[N+]=N[C@]1(CO)O[C@@H](n2cc(Cl)c(=O)[nH]c2=O)C[C@@H]1O | >1000 µM | 1000 | 17900 | –
CO[C@]1(CO)O[C@@H](n2cc(C)c(=O)[nH]c2=O)C[C@@H]1O | >200 µM | >200 | >23.6 | –
CO[C@]1(CO)O[C@@H](n2cnc3c(O)nc(N)nc32)C[C@@H]1O | – | – | – | CC100 [21]: 67 µM; CC25 [22]: 22 µM; Selectivity index [23]: 220
[N-]=[N+]=N[C@]1(CO)O[C@@H](n2ccc(N)nc2=O)[C@H](O)[C@@H]1O [4'-AZIDOCYTIDINE] | 74.1 µM | 8.2 | – | –
Cc1cn([C@H]2CC[C@@](CO)(N=[N+]=[N-])O2)c(=O)[nH]c1=O | 33.3 µM | 11.1 | – | –
[N-]=[N+]=N[C@]1(CO)O[C@@H](N2C=NC3C(=O)N=C(N)N=C32)C[C@@H]1O (some centres not stated) | 1.9 µM | 0.21 | 70 | –
Cc1cn(C2C=CC(CO)(N=[N+]=[N-])O2)c(=O)[nH]c1=O (configuration not stated) | 7.4 µM | 2.5 | – | –

Source: ChEMBL document CHEMBL1125438, “Synthesis and anti-HIV activity of 4'-azido- and 4'-methoxynucleosides” (J Med Chem, 1992)
